The source of these data is ChEMBL document CHEMBL1151761, “Radiohalogenated prostate-specific membrane antigen (PSMA)-based ureas as imaging agents for prostate cancer” (J Med Chem, 2008).

A short description of series [1]: Biodistribution in PC3 flu tumor of PSMA expressing human PC3 PIP and PSMA deficient human PC3 flu cells xenografted SCID mouse at 2 uCi, iv after 60 mins. It is filed as ADME, organism-based. The note with it: in vivo, 1 h. Put shortly: (§1)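 Male SCID mice carried subcutaneous PSMA+ PC-3 PIP (left shoulder) and PC-3 flu (right shoulder) xenografts, 1-5 × 10^6 cells in HBSS, and were used at 3-5 mm tumor diameter. Tail-vein injection of 2 µCi radioligand; four mice per time point, killed by cervical dislocation. %ID/g from a standard dilution of the dose, decay-corrected, mean ± SD; PIP tumor:organ ratios.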
(In xenograft studies the graft and the host belong to different species.)

Series [2] in a line: Biodistribution in PC3 flu tumor of PSMA expressing human PC3 PIP and PSMA deficient human PC3 flu cells xenografted SCID mouse at 2 uCi, iv after 30 mins. The note with it: in vivo, 0.5 h. It is filed as ADME, organism-based. Put shortly: as §1
Series [3] can be described thus: Biodistribution in large intestine of PSMA expressing human PC3 PIP and PSMA deficient human PC3 flu cells xenografted SCID mouse at 2 uCi, iv after 60 mins. Format: ADME, organism-based. The note with it: in vivo, 1 h. Put shortly:
as §1

The nature of series [4]: Biodistribution in large intestine of PSMA expressing human PC3 PIP and PSMA deficient human PC3 flu cells xenografted SCID mouse at 2 uCi, iv after 30 mins. To be noted: in vivo, 0.5 h. Format: ADME, organism-based. Put shortly: as §1
The nature of series [5]: Biodistribution in small intestine of PSMA expressing human PC3 PIP and PSMA deficient human PC3 flu cells xenografted SCID mouse at 2 uCi, iv after 60 mins. It is filed as ADME, organism-based. The note with it: in vivo, 1 h. Put shortly:
as §1

The nature of series [6]: Biodistribution in large intestine of PSMA expressing human PC3 PIP and PSMA deficient human PC3 flu cells xenografted SCID mouse at 2 uCi, iv after 2 hrs. The note with it: in vivo. Format: ADME, organism-based. Put shortly: as §1
Series [7] is described as follows: Biodistribution in small intestine of PSMA expressing human PC3 PIP and PSMA deficient human PC3 flu cells xenografted SCID mouse at 2 uCi, iv after 2 hrs. It is filed as ADME, organism-based. The note with it: in vivo. Put shortly: as §1
Series [8] in a line: Biodistribution in large intestine of PSMA expressing human PC3 PIP and PSMA deficient human PC3 flu cells xenografted SCID mouse at 2 uCi, iv after 5 hrs. Format: ADME, organism-based. To be noted: in vivo. Put shortly:
as §1

A short description of series [9]: Biodistribution in PC3 flu tumor of PSMA expressing human PC3 PIP and PSMA deficient human PC3 flu cells xenografted SCID mouse at 2 uCi, iv after 2 hrs. Format: ADME, organism-based. To be noted: in vivo. Put shortly:
as §1

Series [10] in a line: Biodistribution in small intestine of PSMA expressing human PC3 PIP and PSMA deficient human PC3 flu cells xenografted SCID mouse at 2 uCi, iv after 30 mins. It is filed as ADME, organism-based. To be noted: in vivo, 0.5 h. Put shortly:
as §1

Series [11] in a line: Biodistribution in PC3 PIP tumor of PSMA expressing human PC3 PIP and PSMA deficient human PC3 flu cells xenografted SCID mouse at 2 uCi, iv after 30 mins. Format: ADME, organism-based. To be noted: in vivo, 0.5 h. Put shortly:
as §1

A short description of series [12]: Biodistribution in small intestine of PSMA expressing human PC3 PIP and PSMA deficient human PC3 flu cells xenografted SCID mouse at 2 uCi, iv after 5 hrs. Format: ADME, organism-based. The note with it: in vivo. Put shortly:
as §1

A short description of series [13]: Biodistribution in PC3 flu tumor of PSMA expressing human PC3 PIP and PSMA deficient human PC3 flu cells xenografted SCID mouse at 2 uCi, iv after 5 hrs. Format: ADME, organism-based. To be noted: in vivo. Put shortly: as §1
Series [14] has as its target T1, Glutamate carboxypeptidase 2 (Homo sapiens, UniProt Q04609). Description: Inhibition of PSMA in human LNCaP cell extract using [3H]NAAG by radiometric assay. It is filed as cell-free.
The target of series [15] is T1, Glutamate carboxypeptidase 2. In words: Inhibition of PSMA in human LNCaP cell extract using [3H]NAAG by fluorescence-based assay. It is filed as cell-free.

T1 sequence (Q04609 whole entry): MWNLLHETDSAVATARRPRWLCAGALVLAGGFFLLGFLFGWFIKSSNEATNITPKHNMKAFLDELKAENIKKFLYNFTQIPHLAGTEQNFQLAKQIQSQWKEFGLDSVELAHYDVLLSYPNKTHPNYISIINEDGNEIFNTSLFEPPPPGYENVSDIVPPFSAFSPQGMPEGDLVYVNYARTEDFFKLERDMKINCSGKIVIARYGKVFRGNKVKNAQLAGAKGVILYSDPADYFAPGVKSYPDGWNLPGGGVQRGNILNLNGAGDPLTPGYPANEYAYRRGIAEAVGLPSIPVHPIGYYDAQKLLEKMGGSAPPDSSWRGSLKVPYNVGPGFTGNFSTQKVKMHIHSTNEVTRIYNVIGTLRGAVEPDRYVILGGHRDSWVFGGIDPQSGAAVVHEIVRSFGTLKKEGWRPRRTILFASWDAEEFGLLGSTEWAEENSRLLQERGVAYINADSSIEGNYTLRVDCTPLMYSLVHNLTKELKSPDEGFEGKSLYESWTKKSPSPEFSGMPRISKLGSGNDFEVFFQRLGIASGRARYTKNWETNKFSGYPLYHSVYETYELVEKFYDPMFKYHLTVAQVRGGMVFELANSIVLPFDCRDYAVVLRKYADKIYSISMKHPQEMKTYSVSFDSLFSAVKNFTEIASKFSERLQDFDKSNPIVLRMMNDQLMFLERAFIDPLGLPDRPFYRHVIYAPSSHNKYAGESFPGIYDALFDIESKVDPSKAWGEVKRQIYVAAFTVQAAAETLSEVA

For the molecule `O=C(O)CC[C@H](NC(=O)N[C@@H](CCCCNC(=O)c1cncc([125I])c1)C(=O)O)C(=O)O`, the Drug uptake amounted to 0.6 % ID/g in [1], 0.8 % ID/g in [2] and 0.6 % ID/g in series [3].

For `O=C(O)CC[C@H](NC(=O)N[C@@H](CCCCNC(=O)c1ccc([125I])cc1)C(=O)O)C(=O)O`, the Drug uptake in [4] was found to be 1.4 % ID/g; in [5], 3.8 % ID/g; in series [1] it was 1.2 % ID/g; in series [6], 0.6 % ID/g; in [7] it was 1.5 % ID/g; in series [2] it was 1.8 % ID/g. Besides, the Drug uptake in series [8] was determined as 0.7 % ID/g; in series [9], 0.7 % ID/g; in series [10], 4.9 % ID/g; in [11], 8.8 % ID/g; in [3], 1 % ID/g; in series [12] it was 1.5 % ID/g. This molecule also yielded a Drug uptake in series [13] of 0.6 % ID/g.

The Ki is the equilibrium dissociation constant of an inhibitor or competing ligand from its target. Lower therefore signals higher affinity. For the molecule `O=C(O)CC[C@H](NC(=O)N[C@@H](CCCCNC(=O)c1ccc(F)cc1)C(=O)O)C(=O)O`, the Ki is 0.256 nM in [14] and 0.194 nM in series [15].
